Reference: ChEMBL document CHEMBL2176965, “Synthesis and biological investigations of nitric oxide releasing nateglinide and meglitinide type II antidiabetic prodrugs: in-vivo antihyperglycemic activities and blood pressure lowering studies” (J Med Chem, 2012)
Calls of active or inactive are those of the source. The calls are words filed in the database; no cut-off is given here.

Experiments:
Rattus norvegicus [1] = assay: Antihyperglycemic activity in streptozotocin-induced diabetic Sprague-Dawley rat assessed as reduction in blood glucose level at 63.01 umol/kg, po after 3 hrs relative to control; assay type: functional; design: scale not given: the % may be the effect or the level left
Summary of the method: (§1)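 Male Sprague−Dawley rats (300−350 g) made diabetic with streptozotocin 65 mg/kg ip in citrate buffer pH 4.5, nonfasting. Animals with blood glucose 20−30 mmol/L at 48 h were selected, n = 4 per group. Oral dose 63.01 μmol/kg in water with 1% methyl cellulose; vehicle controls. Tail-vein glucose read by glucometer at 1, 3, 6, 24 h; change expressed as % of the 0 h level.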

[2] = Induction of NO release in PBS buffer at pH 7.4 incubated for 6 hrs; assay type: physicochemical; design: concentration or dose not given beside the values; conditions: pH 7.4, 6 h
Summary of the method: (§2)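 Compound (2.4 mL of 5.0 × 10−2 mM) incubated at 37 °C in phosphate buffer pH 7.4 for 1, 4, 6 or 24 h. Released NO quantified indirectly as nitrite by Griess reaction and expressed as % NO released.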

Mus musculus [3] = assay: Antihypertensive activity in C57BL/6 mouse assessed as reduction in systolic blood pressure at 63.01 umol/kg, po after 3 hrs (reference value: 118.3 mmHg); assay type: functional, Artery
Mus musculus [4] = assay: Antihypertensive activity in C57BL/6 mouse assessed as reduction in mean blood pressure at 63.01 umol/kg, po after 1 to 3 hrs; assay type: functional, organism-based
Mus musculus [5] = assay: Effect on heart rate in C57BL/6 mouse at 63.01 umol/kg, po after 6 hrs (reference value: 439 bpm); assay type: ADME, organism-based; conditions: in vivo
Rattus norvegicus [6] = assay: Antihyperglycemic activity in streptozotocin-induced diabetic Sprague-Dawley rat assessed as reduction in blood glucose level at 63.01 umol/kg, po after 6 hrs relative to control; assay type: functional; summary of the method: as §1
[7] = Induction of NO release in PBS buffer at pH 7.4 incubated for 1 hr; assay type: physicochemical; design: concentration or dose not given beside the values; conditions: pH 7.4, 1 h; summary of the method: as §2
[8] = Induction of NO release in PBS buffer in presence of rat serum at pH 7.4 incubated for 24 hrs; design: concentration or dose not given beside the values; conditions: pH 7.4, 24 h
Summary of the method: (§3)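 Compound (2.4 mL of 5.0 × 10−2 mM) incubated at 37 °C in PBS pH 7.4 with 90 μL rat serum, a source of nonspecific esterases, for 1, 3, 6 or 24 h. NO measured as nitrite by Griess reaction and expressed as % released.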

[9] = Induction of NO release in PBS buffer in presence of rat serum at pH 7.4 incubated for 1 hr; design: concentration or dose not given beside the values; conditions: pH 7.4, 1 h; summary of the method: as §3
Rattus norvegicus [10] = assay: Antihyperglycemic activity in streptozotocin-induced diabetic Sprague-Dawley rat assessed as reduction in blood glucose level at 63.01 umol/kg, po after 1 hr relative to control; assay type: functional; design: scale not given: the % may be the effect or the level left; summary of the method: as §1
Mus musculus [11] = assay: Antihypertensive activity in C57BL/6 mouse assessed as reduction in systolic blood pressure at 63.01 umol/kg, po after 6 hrs (reference value: 126.2 mmHg); assay type: functional, Artery
[12] = Induction of NO release in PBS buffer in presence of rat serum at pH 7.4 incubated for 6 hrs; design: concentration or dose not given beside the values; conditions: pH 7.4, 6 h; summary of the method: as §3
[13] = Induction of NO release in PBS buffer at pH 7.4 incubated for 4 hrs; assay type: physicochemical; design: concentration or dose not given beside the values; conditions: pH 7.4, 4 h; summary of the method: as §2
Mus musculus [14] = assay: Effect on heart rate in C57BL/6 mouse at 63.01 umol/kg, po after 1 hr (reference value: 449 bpm); assay type: ADME, organism-based; conditions: in vivo
Rattus norvegicus [15] = assay: Induction of hyperglycemia in streptozotocin-induced diabetic Sprague-Dawley rat assessed as increase in blood glucose level at 63.01 umol/kg, po after 24 hrs relative to control; assay type: organism-based; conditions: in vivo; summary of the method: as §1
Mus musculus [16] = assay: Antihypertensive activity in C57BL/6 mouse assessed as reduction in diastolic blood pressure at 63.01 umol/kg, po after 3 hrs; assay type: functional, organism-based; conditions: Artery
Mus musculus [17] = assay: Effect on heart rate in C57BL/6 mouse at 63.01 umol/kg, po after 3 hrs (reference value: 448 bpm); assay type: ADME, organism-based; conditions: in vivo
Mus musculus [18] = assay: Antihypertensive activity in C57BL/6 mouse assessed as reduction in systolic blood pressure at 63.01 umol/kg, po after 1 hr (reference value: 126.5 mmHg); assay type: functional, Artery
[19] = Induction of NO release in PBS buffer at pH 7.4 incubated for 24 hrs; assay type: physicochemical; design: concentration or dose not given beside the values; conditions: pH 7.4, 24 h; summary of the method: as §2
[20] = Induction of NO release in PBS buffer in presence of rat serum at pH 7.4 incubated for 3 hrs; design: concentration or dose not given beside the values; conditions: pH 7.4, 3 h
Rattus norvegicus [21] = assay: Antihyperglycemic activity in streptozotocin-induced diabetic Sprague-Dawley rat assessed as reduction in blood glucose level at 63.01 umol/kg, po after 24 hrs relative to control; assay type: functional, organism-based; summary of the method: as §1
Mus musculus [22] = assay: Antihypertensive activity in C57BL/6 mouse assessed as reduction in diastolic blood pressure at 63.01 umol/kg, po after 1 to 3 hrs; assay type: functional, organism-based; conditions: Artery
Rattus norvegicus [23] = assay: Induction of hyperglycemia in streptozotocin-induced diabetic Sprague-Dawley rat assessed as increase in blood glucose level at 63.01 umol/kg, po after 24 hrs relative to control; conditions: in vivo
Rattus norvegicus [24] = species on record: Rattus norvegicus; assay: Activation of soluble guanylyl cyclase in rat superior mesenteric arteries assessed as reversal of phenylephrine-induced tone at 1 uM by wire myography
Summary of the method: (§4)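 Denudation confirmed by no relaxation to acetylcholine (10 μM). Tone raised to 75% of maximal with phenylephrine (1−3 μM). Compounds added at 1 μM, without or with ODQ (10 μM), a soluble guanylyl cyclase inhibitor.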

Rattus norvegicus [25] = species on record: Rattus norvegicus; assay: Activation of soluble guanylyl cyclase in rat superior mesenteric arteries assessed as reversal of phenylephrine-induced tone in presence of ODQ at 1 uM by wire myography; summary of the method: as §4

Row | SMILES | Activity (Rattus norvegicus [1]) [%] | Activity [2] [%] | Activity (Mus musculus [4]) | Activity (Mus musculus [5]) [bpm] | Activity (Rattus norvegicus [6]) | Activity [7] [%] | Activity [8] [%] | Activity [9] [%] | Activity (Rattus norvegicus [10]) [%] | Activity (Mus musculus [11]) [mmHg] | Activity [12] [%] | Activity [13] [%] | Activity (Mus musculus [14]) [bpm] | Activity (Rattus norvegicus [15]) | Activity (Mus musculus [17]) [bpm] | Activity (Mus musculus [18]) [mmHg] | Activity [19] [%] | Activity [20] [%] | Activity (Rattus norvegicus [21]) | Activity (Rattus norvegicus [23]) | also measured
1 | CC(C)[C@H]1CC[C@H](C(=O)N[C@H](Cc2ccccc2)C(=O)OCO/N=[N+](/[O-])N2CCCC2)CC1 | 22.6 | 52.7 | Active | 435 | inactive | 6.7 | 65.3 | 40.2 | 8.1 | 134.3 | 50.1 | 6.8 | 454 | 48.7% | 458 | 108.4 | 59.9 | 47.2 |  |  | Activity (Mus musculus [3]): 106.2 mmHg; Activity (Mus musculus [16]): inactive
2 | CCN(CC)/[N+]([O-])=N/OCOC(=O)c1ccc(CCNC(=O)c2cc(Cl)ccc2OC)cc1 | 12.5 | 6.1 | Active | 435 | Active | 4.2 | 63.6 | 54.5 | 20 | 103.4 | 61.5 | 6 | 454 | Non-toxic | 458 | 96.8 | 6.5 | 55.9 | inactive | Non-toxic | Activity (Mus musculus [22]): Active
3 | CCN(CC)/[N+]([O-])=N\OCOC(=O)[C@@H](Cc1ccccc1)NC(=O)[C@H]1CC[C@H](C(C)C)CC1 | 23.5 | 58.8 | Active | 435 | 34.1% | 4.4 | 72.2 | 44.9 | 21.1 | 134.4 | 57.2 | 5.1 | 454 | Non-toxic | 458 | 113 | 61.3 | 50.2 |  | Non-toxic | Activity (Mus musculus [3]): 98.1 mmHg; Activity (Mus musculus [22]): Active; Activity (Rattus norvegicus [24]): Active; Activity (Rattus norvegicus [25]): inactive
4 | COc1ccc(Cl)cc1C(=O)NCCc1ccc(C(=O)OCCO[N+](=O)[O-])cc1 | 12.5 | 7.7 | Active | 435 | Active | 4.1 | 3.8 | 2.1 | 20 | 103.4 | 2.6 | 7.2 | 454 | Non-toxic | 458 | 105.8 | 9.4 | 2.3 | inactive | Non-toxic | Activity (Mus musculus [22]): Active
5 | CC(C)[C@H]1CC[C@H](C(=O)N[C@H](Cc2ccccc2)C(=O)OCCO[N+](=O)[O-])CC1 | 13.4 | 7.7 |  | 435 | 20.5% | 6.7 | 6.3 | 1.3 | 8.2 | 103.4 | 3.9 | 7.5 | 454 | Non-toxic | 458 | 129.9 | 9.2 | 1.9 |  | Non-toxic | Activity (Rattus norvegicus [24]): Active; Activity (Rattus norvegicus [25]): inactive
6 | COc1ccc(Cl)cc1C(=O)NCCc1ccc(C(=O)OCO/N=[N+](\[O-])N2CCCC2)cc1 | 12.5 | 7.2 | Active | 435 |  | 5.1 | 60.5 | 37.6 | 20 | 103.4 | 59.2 | 5.7 | 454 | Non-toxic | 458 | 90.3 | 8.9 | 51.7 | inactive | Non-toxic | Activity (Mus musculus [22]): Active
7 | COc1ccc(Cl)cc1C(=O)NCCc1ccc(C(=O)O)cc1 [MEGLITINIDE] | 8.8 |  |  |  | Active |  |  |  | 30.5 |  |  |  |  |  |  |  |  |  | inactive |  | 
8 | CC(C)[C@H]1CC[C@H](C(=O)N[C@H](Cc2ccccc2)C(=O)O)CC1 [NATEGLINIDE] | 26.4 |  |  |  | 30.6% |  |  |  | 13.8 |  |  |  |  |  |  |  |  |  |  |  | 
